The values that follow come from paper PMC9366947 (ACS Omega, 2022).

Marks after values point to notes of the source that are not given here.

One data set can be described thus: Partition coefficient. Type of data set: physicochemical. The following applies: n-octanol/water, shake flask. A digest of the protocol:
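Miniaturised shake flask. Octanol stock (1000 μg/mL) mixed with presaturated n-octanol and presaturated water, shaken overnight at 500 rpm, then centrifuged 20 min at 16 000 RCF. Both layers read by UV absorbance at 300 nm against calibration curves; run in triplicate.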

In data set [1] the test system is pentylenetetrazol-induced clonic and tonic convulsions in mice. The experiment in a line: PTZ seizures after oral dosing in mice. The class given is in vivo, C57BL/6N mice. The following applies: for peak time of efficacy / effect on latency to produce convulsions: 10 mg/kg oral, 70 mg/kg PTZ; for effect on latency to produce convulsions: 2 to 8 h after dosing; for lethality/number tested, 2 h: 2 h pretreatment; for lethality/number tested, 2 h / lethality/number tested, 4 h / lethality/number tested, 8 h: 60 min observation. The essentials:
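Male C57BL/6N mice dosed orally (1% carboxymethylcellulose, 10 mL/kg). After the pretreatment interval, PTZ 70 mg/kg s.c. in 0.9% NaCl. Lethality and latency to death recorded over 60 min. Deaths compared with the vehicle + PTZ group by Fisher's exact test; n=6–7 per group.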

The nature of data set [2]: Oral dose pharmacokinetics. Type of data set: in vivo, Sprague–Dawley rats. Particulars: rat; for AUC(0-t) / Kp / Kp at 24 h / Cmax: male, Sprague-Dawley, po, 2 mg/kg; for Kp / Kp at 24 h: brain/plasma; for Cmax (brain): oral 2 mg/kg, Table 1. A digest of the protocol: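 Adult male Sprague–Dawley rats, cassette dosing by oral gavage at 2.0 mg/kg (0.4 mg/mL in 0.25% methyl cellulose/water), n=3 per time point (15 min, 40 min, 2 h, 6 h, 24 h). Under ketamine/xylazine i.p., blood taken by cardiac puncture and brains collected. Brain homogenised in methanol; plasma and brain extracts cleaned up by solid-phase extraction and quantified by UPLC–MS/MS. Values are means.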

A short description of another data set: Kinetic. Particulars: water, 37 °C. The class given is physicochemical.
Data set [3] is described as follows: Thermodynamic equilibrium solubility in water and other solvents. Type of data set: physicochemical. Particulars: spectroscopic method.
Where [4] appears, read: oral, 4 h pretreatment, PTZ 70 mg/kg.
Setting [5] is: oral, 8 h pretreatment, PTZ 70 mg/kg.

On to `C#Cc1ccc2c(c1)C(c1ccccn1)=NCc1c(-c3cnco3)ncn1-2` [KRM-II-81, 5-(8-Ethynyl-6-(pyridin-2-yl)-4H-benzo[f]imidazo[1,5-a][1,4]diazepin-3-yl)oxazole], for which the log P (usually a log measure of how a compound divides between an organic and an aqueous phase) in the data set “Partition coefficient” stood at 1.763 ± 0.12. Further, in data set [1], the “peak time of efficacy” value is listed as “about 2 h” and the “effect on latency to produce convulsions” value is given as “approximately a doubling of the latency to produce convulsions”. Further, in data set [1] (oral, PTZ 70 mg/kg), the “lethality/number tested, 2 h” value was 0/6 ^a. For the same compound, the “lethality/number tested, 4 h” value in data set [1] (setting [4]) was 0/6 ^a. Besides, the “lethality/number tested, 8 h” value in data set [1] (setting [5]) is given as 0/6 ^a. In data set [2] (brain), the area under the curve AUC(0-t) (usually the area under the concentration-time curve up to a stated or last time point) was 2.69 µM·h. For the same compound, in data set [2], the Kp (commonly the ratio of the level in a tissue or fluid to that in plasma or blood) was found to be 0.32, the concentration ratio (Kp) at 24 h amounted to 0.77 and the “Cmax (brain)” value came to 594.2 nM. In addition, in data set [2] (plasma), the AUC(0-t) stood at 3.59 µM·h and the concentration peaked (Cmax) at 1830 nM.

In the case of `C#Cc1ccc2c(c1)C(c1ccccn1)=NCc1c(-c3cnco3)ncn1-2.Cl` [KRM-II-81·HCl, 2-(8-Ethynyl-3-(oxazol-5-yl)-4H-benzo[f]imidazo[1,5-a][1,4]diazepin-6-yl)pyridin-1-ium Chloride], in the data set “Kinetic”, the “persistence in solution state (supersaturation) vs free base” value is on record as “remain in the solution state for a longer period of time”. The log partition coefficient (log P) in the data set “Partition coefficient” stood at 0.53 ± 0.06. Also, in data set [3], the “improvement in water solubility, salt form vs free base” value is “Approximately 13 fold”. For the same compound, in data set [1], the “peak time of efficacy” value is recorded as “about 2 h” and the “effect on latency to produce convulsions” value was “approximately a doubling of the latency to produce convulsions”. Further, the “lethality/number tested, 2 h” value in data set [1] (oral, PTZ 70 mg/kg) is 0/6 ^a. Also, in data set [1] (setting [4]), the “latency to death, 4 h” value was found to be 15.68 s and the “lethality/number tested, 4 h” value was 1/6. In data set [1] (setting [5]), the “latency to death, 8 h” value is listed as 43.00 s and the “lethality/number tested, 8 h” value was 1/6. Also, in data set [2] (brain), the AUC(0-t) was 2.66 µM·h. For the same compound, in data set [2], the Kp came out at 0.52, the Kp at 24 h worked out at 1 and the “Cmax (brain)” value is 689.1 nM. Moreover, in data set [2] (plasma), the AUC(0-t) came out at 2.66 µM·h and the peak concentration (Cmax) (usually the highest concentration seen after dosing) came to 1320 nM.
